For data set [1], the target named is T1, Cystathionine beta-synthase (Homo sapiens) (UniProt P35520).
T1 sequence (whole entry): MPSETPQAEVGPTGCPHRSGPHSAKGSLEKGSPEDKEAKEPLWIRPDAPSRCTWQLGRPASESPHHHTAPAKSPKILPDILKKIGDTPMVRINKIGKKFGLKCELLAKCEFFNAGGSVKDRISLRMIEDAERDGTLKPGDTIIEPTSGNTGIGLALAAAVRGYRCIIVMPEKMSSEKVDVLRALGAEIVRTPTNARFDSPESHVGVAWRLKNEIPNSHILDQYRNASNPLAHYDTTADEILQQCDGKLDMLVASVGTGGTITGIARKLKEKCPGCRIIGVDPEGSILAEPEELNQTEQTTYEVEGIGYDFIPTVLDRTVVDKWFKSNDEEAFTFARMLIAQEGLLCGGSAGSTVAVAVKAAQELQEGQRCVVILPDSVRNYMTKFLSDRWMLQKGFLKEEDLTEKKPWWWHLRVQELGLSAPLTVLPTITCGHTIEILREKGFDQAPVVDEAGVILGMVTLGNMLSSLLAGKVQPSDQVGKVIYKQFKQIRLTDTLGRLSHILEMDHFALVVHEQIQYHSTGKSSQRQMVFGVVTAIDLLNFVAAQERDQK
Nature of the data set: Reversible inhibition of full-length GST-fused human CBS using cysteine/homocysteine as substrate assessed as decrease in H2S production at 100 uM preincubated for 1 hr followed by ultrafiltration for 5 times.

The target in data set [2] is T2, Cystathionine beta-synthase (Homo sapiens, UniProt P35520).
T2 sequence (P35520 whole entry): T1 sequence (whole entry)
Nature of the data set: Inhibition of full-length GST-fused human CBS using cysteine/homocysteine as substrate assessed as decrease in H2S production preincubated for 3 mins in presence of homocysteine and lead nitrate followed by cysteine addition. A digest of the protocol: (§1)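 The H2S-producing activity of the purified human enzyme was measured with cysteine and homocysteine as substrates in 50 mM HEPES, pH 7.4, with 0.4 mM lead nitrate (lead sulfide read-out).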

Data set [3] has as its target T3, Cystathionine gamma-lyase (Homo sapiens, UniProt P32929). Description: Inhibition of N-terminal His-tagged CSE extracted from human HepG2 cells expressed in Escherichia coli BL21 (DE3) using cysteine as substrate assessed as decrease in H2S production preincubated for 3 mins in presence of lead nitrate followed by cysteine addition. The procedure, abridged:
as §1

Data set [4] deals with HT-29. Description: Antiproliferative activity against human HT-29 cells assessed as decrease in cell viability after 24 hrs by CCK8 assay. In kind it is functional, cell-based. As to conditions: HT-29, 24 h. The procedure, abridged:
(§2)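 Viability of HT29 colon cancer cells and of NCM356 normal colon mucosal epithelial cells was measured across a concentration range and expressed relative to the control group. IC50 was taken from the dose–response curve. For HT29, values are means ± SD with n = 6.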

The species named for data set [5] is Homo sapiens. Description: Selectivity ratio of IC50 for N-terminal His-tagged CSE extracted from human HepG2 cells expressed in Escherichia coli BL21 (DE3) using cysteine as substrate assessed as decrease in H2S production to IC50 for full-length GST-fused human CBS using cysteine/homocysteine as substrate assessed as decrease in H2S production.
The nature of data set [6]: Antiproliferative activity against human NCM356 cells assessed as decrease in cell viability after 24 hrs by CCK8 assay. Format: cell-based. The procedure, abridged:
as §2
(Tetrazolium assays rely on reduction of a dye to a coloured formazan, in cell work by metabolically active cells.)

Data set [7] deals with T2, Cystathionine beta-synthase. Description: Inhibition of full-length GST-fused human CBS using methylcysteine as substrate measured for 10 mins by CPM probe-based fluorescence assay. The procedure, abridged: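 Enzyme source: full-length wild-type hCBS, 2 μg per reaction. Substrate: 10 mM methylcysteine. Buffer: 50 mM HEPES, pH 7.4, with 15 μM CPM thiol probe. Read-out: CH3SH release, followed as fluorescence at 460 nm (excitation 400 nm) over 600 s. Screening positive control: 100 μM AOAA. Secondary screen: compounds at 50 μM.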

Data set [8] concerns the target T3, Cystathionine gamma-lyase. Nature of the data set: Inhibition of N-terminal His-tagged CSE extracted from human HepG2 cells expressed in Escherichia coli BL21 (DE3) using methylcysteine as substrate measured for 10 mins by CPM probe-based fluorescence assay. The procedure, abridged: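 Methanethiol release by purified human CSE was monitored continuously with 10 mM methylcysteine as substrate in 50 mM HEPES, pH 7.4. Thiol was trapped by the CPM fluorescent probe and read at 460 nm (excitation 400 nm). IC50 was taken from the dose–response curve.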

The nature of data set [9]: Selectivity index, ratio of IC50 for human NCM356 cells to IC50 for human HT-29 cells. Format: toxicity. As to conditions: NCM356 cells versus HT-29 cells.

Calls of active or inactive are those of the source. The rule behind the calls is not given here.

The IC50 is the concentration at which inhibition is half-maximal.

T3 sequence (P32929 whole entry): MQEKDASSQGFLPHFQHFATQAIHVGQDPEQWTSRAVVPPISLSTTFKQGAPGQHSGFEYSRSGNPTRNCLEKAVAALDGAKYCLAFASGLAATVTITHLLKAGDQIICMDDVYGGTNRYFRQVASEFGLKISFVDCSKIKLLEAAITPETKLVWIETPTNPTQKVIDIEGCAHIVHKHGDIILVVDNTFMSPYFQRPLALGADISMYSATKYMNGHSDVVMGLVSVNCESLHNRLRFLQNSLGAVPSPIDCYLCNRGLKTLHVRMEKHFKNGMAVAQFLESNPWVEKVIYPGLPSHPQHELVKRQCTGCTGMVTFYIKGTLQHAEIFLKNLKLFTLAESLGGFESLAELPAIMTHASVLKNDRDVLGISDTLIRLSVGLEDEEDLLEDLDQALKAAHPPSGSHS

Take `Oc1ccc(-c2oc3cc(O)cc4c3c2-c2cc(O)cc3c2[C@H](c2cc(O)cc5c2[C@@H]4[C@H](c2ccc(O)cc2)O5)[C@@H](c2ccc(O)cc2)O3)cc1`: the inhibition result in [1] and in [3] was “Active” throughout. The IC50 in data set [2] came out at 5.9 µM.
As for `C[C@@H]1O[C@@H](Oc2c(-c3ccc(O)cc3)oc3cc(O)cc(O)c3c2=O)[C@H](OC(=O)/C=C\c2ccc(O)cc2)[C@H](O)[C@H]1OC(=O)/C=C\c1ccc(O)cc1`, in data set [1], the inhibition result is “Active”. Moreover, the IC50 was 6.2 µM in [2], over 400 µM in data set [3] and 1.5 to 13.5 µM in [4].
Consider `O=C(CCCCCCCCc1ccccc1)c1c(O)cc(O)cc1O`, for which, in data set [1], the inhibition result is “Active”. For the same compound, the IC50 in data set [2] was determined as 8.1 µM. Further, in data set [5], the Ratio IC50 is over 10.
On to `Oc1cc(O)cc(CCC/C=C\CCCCCCCCCc2cc(O)cc(O)c2)c1`, for which, in [1], the inhibition result is “Active”. In data set [2], the IC50 stood at 7.4 µM. Further, the Ratio IC50 in data set [5] was over 10.
For `NOCC(=O)O` [CARBOXYMETHOXYLAMINE], the IC50 in data set [2] was 4 µM; in [6], 800 µM; in data set [7], 1 µM; in [8], 0.57 µM; in data set [3] it was 4 µM; in [4] it was 140 µM.
On to `O=c1cc(-c2ccc(O)cc2)oc2c(-c3c(O)cc(O)c4c(=O)cc(-c5ccc(O)cc5)oc34)c(O)cc(O)c12` [CUPRESSUFLAVONE], for which, in [1], the inhibition entry was “Active”. Moreover, the IC50 in data set [2] is 11.5 µM; in data set [3], over 400 µM; in data set [4], at least 50 µM.
For the compound `Cc1cc(O)c2c(=O)c3c(O)cc(O)c4c5c(O)cc(O)c6c(=O)c7c(O)cc(C)c8c1c2c(c34)c(c78)c65` [HYPERICIN], in data set [1], the inhibition result was “Active”. Besides, in [2], the IC50 came out at 3.1 µM. Moreover, the Ratio IC50 in data set [5] was over 10.
As for `O=c1c(O)c(-c2cc(O)c(O)c(O)c2)oc2cc(O)cc(O)c12` [MYRICETIN], the inhibition result in data set [1] and in data set [3] was “Active” each time. Further, the IC50 in [2] worked out at 18.8 µM.
As to `COc1ccc(-c2cc(=O)c3c(O)cc(O)c(-c4cc(-c5cc(=O)c6c(O)cc(O)cc6o5)ccc4O)c3o2)cc1` [PODOCARPUSFLAVONE A], the inhibition entry in data set [1] was “Active”. For the same compound, the IC50 in [2] was 8.9 µM; in data set [6] it was 36 µM; in data set [3], over 400 µM; in [4], 7.9 µM. Besides, in [9], the selectivity ratio was 5.
In the case of `COc1ccc([C@H]2Oc3cc(O)cc(O)c3C(=O)[C@@H]2[C@H]2C(=O)c3c(O)cc(O)cc3O[C@@H]2c2ccc(O)cc2)cc1` [SIKOKIANIN C], the inhibition entry in data set [1] is “Active”. Also, the IC50 was 9.2 µM in data set [2], 19 µM in data set [6], over 400 µM in data set [3] and 1.5 µM in [4]. Also, the selectivity ratio in data set [9] came out at 10.
